Results published in publication PMC7974029 (The Journal of Biological Chemistry, 2021).

How the values were obtained:
[1] = molecular target: T1, BtSGBP-A (Bacteroides thetaiotaomicron, UniProt A0A173VPY3); experiment: ITC of laminarioligosaccharides with BtSGBP-A; format: binding; settings: for KD: BtSGBP-A, ITC, value as given in running text
T1 sequence (A0A173VPY3 23-515): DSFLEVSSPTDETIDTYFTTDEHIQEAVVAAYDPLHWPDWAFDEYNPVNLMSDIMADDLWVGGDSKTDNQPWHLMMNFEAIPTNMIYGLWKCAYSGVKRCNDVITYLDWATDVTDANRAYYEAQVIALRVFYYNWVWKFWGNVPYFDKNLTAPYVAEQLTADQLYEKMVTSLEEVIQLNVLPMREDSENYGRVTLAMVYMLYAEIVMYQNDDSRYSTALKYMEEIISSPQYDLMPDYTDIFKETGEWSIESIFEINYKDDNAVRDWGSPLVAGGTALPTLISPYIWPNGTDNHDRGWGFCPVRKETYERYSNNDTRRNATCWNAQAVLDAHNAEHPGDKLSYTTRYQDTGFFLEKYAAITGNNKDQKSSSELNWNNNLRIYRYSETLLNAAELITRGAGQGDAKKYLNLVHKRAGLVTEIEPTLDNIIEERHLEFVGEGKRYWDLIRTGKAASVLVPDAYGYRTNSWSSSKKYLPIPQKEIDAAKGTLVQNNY
Procedure, shortened: (§1)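 Recombinant SGBP from E. coli BL21(DE3) (IMAC, tag cleavage, SEC) at 100 μM in the cell was titrated with 1 mM laminari- or mixed-linkage gluco-oligosaccharide, all in 20 mM HEPES pH 7.0, at 25 °C. One 0.2 μl injection, then 18 × 2 μl at 150 s intervals, stirring 750 rpm. Isotherms were fitted with stoichiometry n fixed at 1.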

[2] = tested on: CBML-middle of BuSGBP-B; experiment: Affinity gel electrophoresis, BuSGBP-B CBML-middle domain; format: binding, Bacteroides uniformis; settings: 0.1% (w/v) polysaccharide in native gel
Procedure, shortened: (§2)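 Native PAGE with 10% (w/v) acrylamide cast with 0.1% (w/v) polysaccharide, or water for the control gel. 6.0 μg recombinant SGBP domain (His₆-tagged, E. coli BL21(DE3), Ni-IMAC, tag removed, size-exclusion purified) and 5.0 μg BSA reference were loaded. Gels were run nondenaturing at 80 V, 3 h, room temperature, and stained with Coomassie Brilliant Blue.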

[3] = tested on: CBML-distal of BuSGBP-B; experiment: Affinity gel electrophoresis, BuSGBP-B CBML-distal domain; format: binding, Bacteroides uniformis; settings: 0.1% (w/v) polysaccharide in native gel
Procedure, shortened: as §2

[4] = tested on: BuSGBP-A; settings: cited from earlier work
[5] = tested on: BuSGBP-B; settings: BuSGBP-B full length; cited from earlier work
[6] = molecular target: T2, BfSGBP-B (Bacteroides fluxus, UniProt F3PPH3); settings: BfSGBP-B full length; cited from earlier work
T2 sequence (F3PPH3 21-290): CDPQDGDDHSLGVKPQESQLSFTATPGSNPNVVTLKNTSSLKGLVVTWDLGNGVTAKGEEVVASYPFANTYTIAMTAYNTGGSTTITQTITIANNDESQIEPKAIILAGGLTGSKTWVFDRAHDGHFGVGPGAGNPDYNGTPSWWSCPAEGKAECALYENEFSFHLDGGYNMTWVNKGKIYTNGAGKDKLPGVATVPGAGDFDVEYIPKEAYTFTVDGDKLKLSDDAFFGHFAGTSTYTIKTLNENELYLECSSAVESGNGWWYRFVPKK

[7] = molecular target: T2, BfSGBP-B; experiment: ITC of laminarioligosaccharides and MLG oligosaccharides with BfSGBP-B; format: binding
Procedure, shortened: as §1

[8] = tested on: CBML-middle domain of BtSGBP; experiment: Affinity gel electrophoresis, BtSGBP-B CBML-middle domain; format: binding, Bacteroides thetaiotaomicron; settings: 0.1% (w/v) polysaccharide in native gel
Procedure, shortened: as §2

OC[C@H]1O[C@@H](O[C@@H]2[C@@H](O)[C@H](O[C@H]3[C@H](O)[C@@H](CO)OC(O)[C@@H]3O)O[C@H](CO)[C@H]2O)[C@H](O)[C@@H](O)[C@@H]1O (stereo partly drawn) [Laminaritriose]
KD [1]: too weak to be quantified

β(1,3)-glucan
binding by affinity gel electrophoresis (AGE) [2]: bind
binding by affinity gel electrophoresis (AGE) [3]: bind
polysaccharide binding [4]: does not display binding
polysaccharide binding [5]: bind
polysaccharide binding [6]: bind

OC[C@H]1O[C@@H](O[C@H]2[C@H](O)[C@@H](O)[C@H](O[C@H]3[C@H](O)[C@@H](CO)OC(O)[C@@H]3O)O[C@@H]2CO)[C@H](O)[C@@H](O)[C@@H]1O (stereo partly drawn) [G4G3G]
binding to BfSGBP-B by ITC (in words) [7]: binding

OC[C@H]1O[C@@H](O[C@@H]2[C@@H](O)[C@H](O[C@@H]3[C@@H](O)[C@H](O[C@H]4[C@H](O)[C@@H](CO)OC(O)[C@@H]4O)O[C@H](CO)[C@H]3O)O[C@H](CO)[C@H]2O)[C@H](O)[C@@H](O)[C@@H]1O (stereo partly drawn) [Laminaritetraose]
KD [1]: too weak to be quantified

OC[C@H]1O[C@@H](O[C@@H]2[C@@H](O)[C@H](O[C@@H]3[C@@H](O)[C@H](O[C@@H]4[C@@H](O)[C@H](O[C@@H]5[C@@H](O)[C@H](O[C@H]6[C@H](O)[C@@H](CO)OC(O)[C@@H]6O)O[C@H](CO)[C@H]5O)O[C@H](CO)[C@H]4O)O[C@H](CO)[C@H]3O)O[C@H](CO)[C@H]2O)[C@H](O)[C@@H](O)[C@@H]1O (stereo partly drawn) [Laminarihexaose]
Kd [1]: 26 µM

mixed-linkage β(1,3)/β(1,4)-glucan [MLG]
binding by affinity gel electrophoresis (AGE) [2]: exclusively responsible for the binding
binding by affinity gel electrophoresis (AGE) [8]: cannot bind
polysaccharide binding [5]: bind
polysaccharide binding [6]: bind

OC[C@H]1O[C@@H](O[C@H]2[C@H](O)[C@@H](O)[C@H](O[C@H]3[C@H](O)[C@@H](O)[C@H](O[C@H]4[C@H](O)[C@@H](CO)OC(O)[C@@H]4O)O[C@@H]3CO)O[C@@H]2CO)[C@H](O)[C@@H](O)[C@@H]1O (stereo partly drawn) [G4G4G3G]
binding to BfSGBP-B by ITC (in words) [7]: binding

OC[C@H]1O[C@@H](O[C@@H]2[C@@H](O)[C@H](O[C@@H]3[C@@H](O)[C@H](O[C@@H]4[C@@H](O)[C@H](O[C@H]5[C@H](O)[C@@H](CO)OC(O)[C@@H]5O)O[C@H](CO)[C@H]4O)O[C@H](CO)[C@H]3O)O[C@H](CO)[C@H]2O)[C@H](O)[C@@H](O)[C@@H]1O (stereo partly drawn) [Laminaripentaose]
Kd [1]: 210 µM
